Blank lines part the entries; values can stand above or below the compound they belong to.
Assays:
[1] = biological target: Hepatocyte growth factor receptor (Homo sapiens, UniProt P08581); test: Inhibition of cMet by HTRF assay
[2] = test system: A-431; test: Cytotoxicity against human A431 cells; format: functional, cell-based
[3] = Selectivity of cMet over RON
[4] = Selectivity of cMet over KDR
[5] = biological target: Mitogen-activated protein kinase 9 (Homo sapiens, UniProt P45984); test: Inhibition of JNK2
[6] = biological target: cAMP-dependent protein kinase catalytic subunit alpha (Homo sapiens, UniProt P17612); test: Inhibition of PKAalpha
[7] = biological target: Vascular endothelial growth factor receptor 2 (Homo sapiens, UniProt P35968); test: Inhibition of phosphorylated KDR by HTRF assay
Outline: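 HTRF assay against KDR kinase with 10-point serial dilution. ATP at two-thirds of the experimentally determined Km (Eadie-Hofstee and Lineweaver-Burke). Ki derived from the IC50.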

[8] = Selectivity of cMet over BTK
[9] = Inhibition of IGFR
[10] = Selectivity of cMet over PKBalpha
[11] = test system: Mus musculus; test: Inhibition of human recombinant HGF-induced cMet phosphorylation in po or ip dosed BALB/c mouse liver after 2 hrs
[12] = biological target: Hepatocyte growth factor receptor c-Met (Mus musculus) (UniProt P16056); test: Inhibition of human recombinant HGF-mediated cMet phosphorylation in mouse CT26 cells
[13] = Selectivity of cMet over Aurora2
[14] = Inhibition of FGFRK
[15] = biological target: Angiopoietin-1 receptor (Homo sapiens, UniProt Q02763); test: Inhibition of Tie2 kinase
[16] = biological target: Serine/threonine-protein kinase pim-1 (Homo sapiens, UniProt P11309); test: Inhibition of PIM1 kinase
[17] = biological target: Serine/threonine-protein kinase pim-2 (Homo sapiens, UniProt Q9P1W9); test: Inhibition of PIM2 kinase
[18] = biological target: T1, Aurora kinase A (Homo sapiens, UniProt O14965); test: Inhibition of Aurora2
T1 sequence (O14965 whole entry): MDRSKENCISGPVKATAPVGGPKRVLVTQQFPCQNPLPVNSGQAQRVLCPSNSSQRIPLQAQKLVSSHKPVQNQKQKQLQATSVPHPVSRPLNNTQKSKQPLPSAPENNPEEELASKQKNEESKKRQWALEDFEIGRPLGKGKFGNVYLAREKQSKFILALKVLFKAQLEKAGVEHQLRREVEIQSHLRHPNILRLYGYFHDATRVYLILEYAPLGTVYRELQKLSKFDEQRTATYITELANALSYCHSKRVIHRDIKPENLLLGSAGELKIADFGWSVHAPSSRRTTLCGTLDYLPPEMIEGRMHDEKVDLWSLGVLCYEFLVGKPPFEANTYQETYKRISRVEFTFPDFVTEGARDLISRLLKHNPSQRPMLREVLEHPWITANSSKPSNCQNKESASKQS

[19] = biological target: RAC-alpha serine/threonine-protein kinase (Homo sapiens, UniProt P31749); test: Inhibition of PKBalpha
[20] = biological target: Ribosomal protein S6 kinase alpha-5 (Homo sapiens, UniProt O75582); test: Inhibition of MSK1
[21] = biological target: Macrophage-stimulating protein receptor (Homo sapiens, UniProt Q04912); test: Inhibition of phosphorylated RON
[22] = Selectivity of cMet over PIM2
[23] = Selectivity of cMet over FGFRK2
[24] = Inhibition of P38 kinase
[25] = biological target: Tyrosine-protein kinase Lck (Homo sapiens, UniProt P06239); test: Inhibition of LCK
[26] = Selectivity of cMet over EGFR
[27] = biological target: T2, Tyrosine-protein kinase JAK3 (Homo sapiens, UniProt P52333); test: Inhibition of JAK3
T2 sequence (P52333 whole entry): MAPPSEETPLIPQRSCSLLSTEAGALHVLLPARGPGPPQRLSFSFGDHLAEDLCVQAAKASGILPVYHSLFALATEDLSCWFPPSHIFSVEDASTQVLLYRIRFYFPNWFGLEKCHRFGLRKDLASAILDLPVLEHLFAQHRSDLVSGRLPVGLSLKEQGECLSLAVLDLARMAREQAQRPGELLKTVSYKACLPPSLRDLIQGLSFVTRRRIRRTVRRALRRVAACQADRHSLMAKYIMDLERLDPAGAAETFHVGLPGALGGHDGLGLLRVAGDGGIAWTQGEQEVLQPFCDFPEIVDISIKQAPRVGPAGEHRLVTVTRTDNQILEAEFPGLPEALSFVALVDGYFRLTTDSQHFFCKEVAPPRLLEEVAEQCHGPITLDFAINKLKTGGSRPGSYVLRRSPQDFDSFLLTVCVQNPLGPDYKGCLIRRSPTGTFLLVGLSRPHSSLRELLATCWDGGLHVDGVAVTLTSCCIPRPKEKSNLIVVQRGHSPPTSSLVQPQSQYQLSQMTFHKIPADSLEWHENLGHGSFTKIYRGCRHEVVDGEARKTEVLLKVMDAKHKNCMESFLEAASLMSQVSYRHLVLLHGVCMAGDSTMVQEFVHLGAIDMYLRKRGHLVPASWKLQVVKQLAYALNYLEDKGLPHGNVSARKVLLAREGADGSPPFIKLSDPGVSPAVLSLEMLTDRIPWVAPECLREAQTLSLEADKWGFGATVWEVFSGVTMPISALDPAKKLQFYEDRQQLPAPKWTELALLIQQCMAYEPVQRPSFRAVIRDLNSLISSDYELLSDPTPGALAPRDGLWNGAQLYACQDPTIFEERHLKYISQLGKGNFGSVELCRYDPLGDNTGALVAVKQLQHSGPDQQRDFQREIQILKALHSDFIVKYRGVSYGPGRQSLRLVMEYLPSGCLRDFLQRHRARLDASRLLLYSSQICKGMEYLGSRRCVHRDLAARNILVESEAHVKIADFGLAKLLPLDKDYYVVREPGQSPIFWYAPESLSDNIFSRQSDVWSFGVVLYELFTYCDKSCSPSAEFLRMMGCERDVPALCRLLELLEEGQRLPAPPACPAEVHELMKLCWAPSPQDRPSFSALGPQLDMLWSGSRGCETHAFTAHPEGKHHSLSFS

[28] = Selectivity of cMet over JNK2
[29] = biological target: Tyrosine-protein kinase BTK (Homo sapiens, UniProt Q06187); test: Inhibition of BTK
[30] = biological target: Mitogen-activated protein kinase 3 (Homo sapiens, UniProt P27361); test: Inhibition of ERK1
[31] = Selectivity of cMet over JAK3
[32] = Selectivity of cMet over PIM1
[33] = Volume of distribution in iv dosed rat; format: ADME, organism-based; settings: in vivo
[34] = Selectivity of cMet over ZAP70
[35] = Selectivity of cMet over PKAalpha
[36] = Selectivity of cMet over P70S6
[37] = Selectivity of cMet over Tie2 kinase
[38] = Selectivity of cMet over CDK5
[39] = Selectivity of cMet over Flt1
[40] = biological target: Cyclin-dependent kinase 5 (Homo sapiens, UniProt Q00535); test: Inhibition of CDK5
[41] = Selectivity of cMet over ERK1
[42] = Clearance in iv dosed rat; format: ADME, organism-based; settings: in vivo
[43] = Half life in iv dosed rat; format: ADME, organism-based; settings: in vivo
[44] = Selectivity of cMet over JAK2
[45] = Selectivity of cMet over MSK1
[46] = Selectivity of cMet over Flt2
[47] = Selectivity of cMet over cFMS kinase
[48] = biological target: Ribosomal protein S6 kinase beta-1 (Homo sapiens, UniProt P23443); test: Inhibition of P70S6
[49] = Bioavailability in iv dosed rat; format: ADME, organism-based; settings: in vivo
[50] = Selectivity of cMet over LCK
[51] = Selectivity of cMet over P38
[52] = Selectivity of cMet over FGFRK
[53] = biological target: Vascular endothelial growth factor receptor 1 (Homo sapiens, UniProt P17948); test: Inhibition of Flt1 kinase
[54] = biological target: Vascular endothelial growth factor receptor 3 (Homo sapiens, UniProt P35916); test: Inhibition of Flt4 kinase
[55] = biological target: Tyrosine-protein kinase JAK2 (Homo sapiens, UniProt O60674); test: Inhibition of JAK2
[56] = biological target: Tyrosine-protein kinase ZAP-70 (Homo sapiens, UniProt P43403); test: Inhibition of ZAP70
[57] = biological target: Fibroblast growth factor receptor 2 (Homo sapiens, UniProt P21802); test: Inhibition of FGFRK2

SMILES: COc1cc2nccc(Oc3ccc(NC(=S)NC(=O)Cc4ccccc4)cc3F)c2cc1OC
IC50 [2]: 8.7 nM

SMILES: COc1cc2nccc(Oc3ccc4cc(NC(=O)Cc5ccccc5)ccc4c3)c2cc1OC
Selectivity ratio [3]: 3 | Ki [1]: 89 nM | Selectivity ratio [4]: 9

SMILES: COc1cc2c(Oc3ccc(-c4cnc(Nc5ccc(F)cc5)n(C)c4=O)nc3)ccnc2cc1OCCCN1CCOCC1
IC50 [5]: 4700 nM | IC50 [6]: > 25000 nM | Ki [7]: 83 nM | Selectivity ratio [8]: < 10 | Ki [9]: 51 nM | Selectivity ratio [10]: > 100 | ED90 [11]: 30 mg/kg | IC50 [12]: 59 nM | Selectivity ratio [13]: > 100 | IC50 [14]: 1300 nM | IC50 [15]: 221 nM | IC50 [16]: 7800 nM | IC50 [17]: > 25000 nM | IC50 [18]: 426 nM | IC50 [19]: > 100000 nM | IC50 [20]: 52000 nM | Ki [21]: 1.3 nM | Selectivity ratio [22]: > 100 | Selectivity ratio [23]: > 100 | IC50 [24]: > 100000 nM | IC50 [25]: 33 nM | Ki [1]: 3.4 nM | Selectivity ratio [26]: > 100 | IC50 [27]: > 25000 nM | Selectivity ratio [28]: > 100 | IC50 [29]: 126 nM | IC50 [30]: > 100000 nM | Selectivity ratio [31]: > 100 | Selectivity ratio [32]: > 100 | Vd [33]: 3.4 L/kg | Selectivity ratio [34]: > 100 | Selectivity ratio [35]: > 100 | Selectivity ratio [36]: > 100 | Selectivity ratio [37]: > 100 | Selectivity ratio [38]: > 100 | Selectivity ratio [39]: > 100 | IC50 [40]: > 100000 nM | Selectivity ratio [41]: > 100 | clearance [42]: 9.33 mL/min/kg | half-life [43]: 2.4 h | Selectivity ratio [44]: > 100 | Selectivity ratio [45]: > 100 | Selectivity ratio [46]: > 100 | Selectivity ratio [47]: < 10 | IC50 [48]: 65000 nM | bioavailability [49]: 48% | Selectivity ratio [50]: < 10 | Selectivity ratio [51]: > 100 | Selectivity ratio [52]: > 100

Second part, led by results:

Ki [1]: 21 nM
SMILES: CCN1CCN(CCCOc2cc3nccc(Oc4ccc(-c5cnc(Cc6ccccc6)n(C)c5=O)cc4F)c3cc2OC)CC1

IC50 [53]: 45 nM | IC50 [5]: > 100000 nM | IC50 [6]: > 100000 nM | Ki [7]: 139 nM | Ki [9]: 22 nM | IC50 [12]: 82 nM | IC50 [14]: > 25000 nM | IC50 [15]: 26 nM | IC50 [54]: 5 nM | IC50 [18]: > 200 nM | IC50 [19]: > 100000 nM | IC50 [20]: > 100000 nM | Ki [21]: 28 nM | IC50 [24]: 3600 nM | IC50 [25]: < 4 nM | Ki [1]: 4.9 nM | IC50 [55]: 3400 nM | IC50 [27]: > 1000 nM | IC50 [29]: 27 nM | IC50 [30]: > 100000 nM | Vd [33]: 3.4 L/kg | IC50 [56]: > 8300 nM | IC50 [57]: 140 nM | clearance [42]: 9.33 mL/min/kg | half-life [43]: 2.4 h | IC50 [48]: 5700 nM | bioavailability [49]: 34%
SMILES: COc1cc2c(Oc3ccc(-c4cnc(Nc5ccc(F)cc5)n(C)c4=O)cc3F)ccnc2cc1OCCCN1CCOCC1
ED90 [11]: 30 mg/kg

Ki [7]: > 1300 nM | Ki [9]: 1030 nM
SMILES: COc1cc2nccc(Oc3ccc(-c4cnc(Cc5ccccc5)n(C)c4=O)cc3F)c2cc1OC

Ki [1]: 9.2 nM
SMILES: COc1cc2c(Oc3ccc(-c4cnc(Cc5ccccc5)n(C)c4=O)cc3F)ccnc2cc1OCCCN1CCN(C)CC1

— ChEMBL document CHEMBL1140082, “Design, synthesis, and biological evaluation of potent c-Met inhibitors” (J Med Chem, 2008)
